The text below walks through data of ChEMBL document CHEMBL4732218, “Synthesis and biological evaluation of benzhydryl-based antiplasmodial agents possessing Plasmodium falciparum chloroquine resistance transporter (PfCRT) inhibitory activity” (Eur J Med Chem, 2021).

The target of series [1] is T1, Chloroquine resistance transporter (Plasmodium falciparum) (UniProt Q9N623).
T1 sequence (whole entry): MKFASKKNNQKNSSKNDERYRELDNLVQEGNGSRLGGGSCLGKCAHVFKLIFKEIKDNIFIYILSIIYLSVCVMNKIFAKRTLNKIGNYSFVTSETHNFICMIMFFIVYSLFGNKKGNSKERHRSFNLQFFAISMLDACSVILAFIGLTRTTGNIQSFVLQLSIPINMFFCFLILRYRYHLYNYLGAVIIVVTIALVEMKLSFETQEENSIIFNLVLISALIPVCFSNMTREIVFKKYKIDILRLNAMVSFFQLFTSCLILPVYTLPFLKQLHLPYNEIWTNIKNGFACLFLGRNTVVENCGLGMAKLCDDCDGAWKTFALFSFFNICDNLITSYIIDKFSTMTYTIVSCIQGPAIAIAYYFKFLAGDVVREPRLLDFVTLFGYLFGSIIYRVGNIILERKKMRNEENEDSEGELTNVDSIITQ
The series can be described thus: Inhibition of Plasmodium falciparum Dd2 CRT expressed in Xenopus laevis oocyte assessed as inhibition of [3H]-CQ transport at 100 uM incubated for 1.5 hrs by microbeta scintillation counting method. Type of series: cell-based. The method, boiled down: (§1)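 Xenopus oocytes expressing PfCRT Dd2 and non-expressing oocytes, stored at 16–18 °C in OR2+ buffer (pH 7.8), assayed 3-4 days post-injection. [3H]CQ (0.25 µM) influx measured over 1.5 h at 27.5 °C in pH 5.5 medium (96 mM NaCl, 10 mM MES/Tris) with 15 µM unlabeled CQ, scintillation counting. PfCRT-mediated transport = uptake in expressing minus non-expressing oocytes.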

Series [2] concerns Plasmodium falciparum. Nature of the series: Antimalarial activity against Plasmodium falciparum D10 by parasite lactate dehydrogenase assay. The format is functional, organism-based.
Series [3] has as its system Plasmodium falciparum. Nature of the series: Antimalarial activity against Plasmodium falciparum W2 by parasite lactate dehydrogenase assay. Type of series: functional, organism-based.
For series [4], the target named is T2, Chloroquine resistance transporter (Plasmodium falciparum, UniProt Q9N623).
T2 sequence (Q9N623 whole entry): T1 sequence (whole entry)
The series can be described thus: Inhibition of Plasmodium falciparum Dd2 CRT expressed in Xenopus laevis oocyte assessed as inhibition of [3H]-CQ transport incubated for 1.5 hrs by microbeta scintillation counting method. Type of series: cell-based. The method, boiled down:
as §1

A short description of series [5]: Cytotoxicity against mouse NIH/3T3 cells assessed as reduction in cell viability incubated for 24 hrs by neutral red dye uptake assay. The format is cell-based, NIH3T3. A digest of the protocol: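 NIH3T3 cells, 5 × 10^4/well, cultured 24 h at 37 °C, 5% CO2, then exposed 24 h to compounds in DMSO at 8–160 µM; medium alone as negative control. Viability by Neutral Red uptake (3 h at 37 °C), dye extracted in acetic acid/ethanol, absorbance 540 nm. Three experiments, six replicates per concentration.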

Series [6] relates to Plasmodium berghei. Nature of the series: Antimalarial activity against in Plasmodium berghei ANKA strain GFP-con infected in Balb/c mouse assessed as blocked of transmission activity to Anopheles stephensi by measuring reduction in […] in mosquito at 10 micromol/kg, ip treated first dose 3 days post infection and female mosquitos feed blood meal on day 4 after 1.5 hrs of dosing by direct exposure and measured on day 8 by fluorescence microscopic analysis (reference value: 357). The format is functional. To be noted: dose 10 µmol/kg; time 3 day. A digest of the protocol: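 P. berghei ANKA GFP-con, i.p. 10^7 infected RBC into 8–10-week BALB/c mice; on day 3 mice with ~5% parasitemia and gametocytes randomised, 3 per group. Dosed i.p. 10 µmol/kg on afternoon of day 3 and again day 4, 1.5 h before 1 h feed by ~150 female An. stephensi. Day 8: fluorescent midgut oocysts counted in 20–30 mosquitoes; triplicate cages; PBS control; two-tailed t-test.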

Series [7] concerns Plasmodium berghei. Nature of the series: Antimalarial activity against liver stage Plasmodium berghei PbmCherryhsp70 sporozoites infected in human HepG2 cells assessed as reduction in parasite number at 8 uM incubated for 24 hrs followed by removal of media and supplemented with fresh media and further incubated for 24 hrs […] relative to control. The format is functional. A digest of the protocol:
(§2)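 HepG2 cells (60000/well, seeded day before) infected 2 h with 20'000 PbmCherry_hsp70 sporozoites from An. stephensi salivary glands, then detached, pooled and treated from 2 hpi at graded concentrations with DMSO control. Medium changed 24 hpi; fixed 4% PFA at 48 hpi. Parasite number and size from mCherry signal by automated microscopy; 6 replicates; host growth checked by phase contrast; one-way ANOVA with Dunnett.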

Series [8] relates to Plasmodium berghei. Nature of the series: Antimalarial activity against liver stage Plasmodium berghei PbmCherryhsp70 sporozoites infected in human HepG2 cells assessed as reduction in parasite size at 2 uM incubated for 24 hrs followed by removal of media and supplemented with fresh media and further incubated for 24 hrs […]. The format is functional, organism-based. The method, boiled down: as §2

Calls of active or inactive are those of the source. No cut-off for these calls is given here.

The inhibition is the drop in the measured response relative to a control, in per cent. A word on the IC50: it is the midpoint of a concentration-inhibition curve. Broadly, the CC50 is the concentration at which the toxic effect on the cells reaches its halfway point.

For the compound `OC(c1ccc(Cl)cc1)(c1ccc(CN2CCNCC2)cc1)c1ccnc2cc(Cl)ccc12` (centres undefined), the inhibition entry in series [1] is “inactive”. Further, the IC50 in the series with Plasmodium falciparum [2] and with Plasmodium falciparum [3] was 2000 nM in each case.

On to `COc1cc(NC(c2ccc(CN3CCNCC3)cc2)c2cccc(Cl)c2)c2ncccc2c1` (centres undefined), for which the results for the IC50 (in series [4]; in the series with Plasmodium falciparum [2]; with Plasmodium falciparum [3]) were 64000 nM, 2800 nM and 2300 nM, respectively. Also, the inhibition in series [1] came out at 65%. Further, in series [5], the CC50 at 24 h was 19000 nM. In addition, the Activity in the series on Plasmodium berghei [6] is 454.

Turning to `O=C(c1ccc(Cl)cc1)c1ccc(CN2CCNCC2)cc1`, the inhibition in series [1] stood at 22%. Besides, the values for the 50% inhibitory concentration (IC50) in the series on Plasmodium falciparum [2] and in the series on Plasmodium falciparum [3] were above 15000 nM and 8600 nM, respectively.

On to `COc1cc(NC(c2ccc(CN3CCNCC3)cc2)c2cccc(Cl)c2)n2nc(C)nc2n1` (centres undefined), for which the figures for the 50% inhibitory concentration (IC50) (in series [4]; with Plasmodium falciparum [2]; in the series on Plasmodium falciparum [3]) were 12500 nM, 3700 nM and 920 nM, respectively. In series [1], the inhibition was determined as 98%. Also, in series [5], the CC50 at 24 h was below 3500 nM.

On to `COc1cc(NC(c2ccc(CN3CCCC3)cc2)c2cccc(Cl)c2)c2ncccc2c1` (centres undefined), for which the IC50 came to 55000 nM in series [4], 4500 nM in the series on Plasmodium falciparum [2] and 3700 nM with Plasmodium falciparum [3]. In addition, the inhibition in series [1] amounted to 65%. Further, the CC50 at 24 h in series [5] turned out to be 28000 nM. Further, in the series on Plasmodium berghei [6], the Activity was 491.

With `OC(c1ccc(Cl)cc1)c1ccc(CCN2CCCC2)cc1` (centres undefined), the inhibition in series [1] was found to be 22%. Moreover, the half-maximal inhibitory concentration (IC50) with Plasmodium falciparum [2] and in the series with Plasmodium falciparum [3] was above 15000 nM throughout.

Consider `Clc1ccc(C(c2ccc(CN3CCNCC3)cc2)c2ccnc3cc(Cl)ccc23)cc1` (centres undefined), for which the inhibition result in series [1] is “inactive”. For the same compound, the IC50 with Plasmodium falciparum [2] is 3700 nM; with Plasmodium falciparum [3], 2700 nM.

With `Clc1cccc(C(Nc2ccnc3cc(Cl)ccc23)c2ccc(CN3CCCCC3)cc2)c1` (centres undefined), the inhibition result in series [1] is “inactive”. In addition, the figures for the IC50 with Plasmodium falciparum [2] and with Plasmodium falciparum [3] were 84 nM and 88 nM, respectively.

For the compound `Clc1ccc(C(Nc2ccnc3cc(Cl)ccc23)c2ccc(CN3CCCCC3)cc2)cc1` (centres undefined), the inhibition result in series [1] was “inactive”. Moreover, the values for the half-maximal inhibitory concentration (IC50) in the series on Plasmodium falciparum [2] and with Plasmodium falciparum [3] were 65 nM and 69 nM, respectively.

In the case of `Oc1cccc(C(Nc2ccnc3cc(Cl)ccc23)c2ccc(CN3CCNCC3)cc2)c1` (centres undefined), the inhibition result in series [1] is “inactive”. Besides, the concentration for half-maximal inhibition (IC50) in the series on Plasmodium falciparum [2] is 179 nM; in the series on Plasmodium falciparum [3], 475 nM.

Take `Clc1ccc2c(NC(c3ccc(CN4CCNCC4)cc3)c3cccc(OCCOc4cccc(C(Nc5ccnc6cc(Cl)ccc56)c5ccc(CN6CCNCC6)cc5)c4)c3)ccnc2c1` (centres undefined): the inhibition entry in series [1] is “Active”.

Consider `OC(c1ccc(Cl)cc1)c1ccc(CN2CCNCC2)cc1` (centres undefined), for which the inhibition in series [1] is 22%. Moreover, the IC50 with Plasmodium falciparum [2] was above 15000 nM; with Plasmodium falciparum [3], 11000 nM.

Regarding `COc1cccc(C(Nc2ccnc3cc(Cl)ccc23)c2ccc(CN3CCNCC3)cc2)c1` (centres undefined), in series [1], the inhibition entry is “Active”. Besides, the IC50 in the series on Plasmodium falciparum [2] was found to be 40 nM; in the series with Plasmodium falciparum [3], 75 nM.

For `Clc1cccc(C(Nc2ccnc3cc(Cl)ccc23)c2ccc(CCN3CCCC3)cc2)c1` (centres undefined), the inhibition entry in series [1] is “inactive”. Further, the results for the 50% inhibitory concentration (IC50) with Plasmodium falciparum [2] and in the series on Plasmodium falciparum [3] were 23 nM and 22 nM, respectively.

Consider `Clc1ccc(C(Nc2ccnc3cc(Cl)ccc23)c2ccc(CCN3CCCC3)cc2)cc1` (centres undefined), for which the inhibition result in series [1] is “inactive”. In addition, the 50% inhibitory concentration (IC50) in the series on Plasmodium falciparum [2] is 19 nM; in the series with Plasmodium falciparum [3] it was 27 nM.

In the case of `COc1cc(NC(C)CCCN)c2ncccc2c1` (centres undefined) [PRIMAQUINE], the inhibition at 8 µM in the series on Plasmodium berghei [7] is 50%. Also, the inhibition result with Plasmodium berghei [8] is “Active”. For the same compound, the figures for the IC50 with Plasmodium falciparum [2] and in the series with Plasmodium falciparum [3] were 5700 nM and 4400 nM, respectively.

As to `Clc1ccc(C(Nc2ccnc3cc(Cl)ccc23)c2ccc(CN3CCN(Cc4ccc(C(Nc5ccnc6cc(Cl)ccc56)c5cccc(Cl)c5)cc4)CC3)cc2)cc1` (centres undefined), the concentration for half-maximal inhibition (IC50) in series [4] was determined as 15600 nM; in the series on Plasmodium falciparum [2], 595 nM; in the series with Plasmodium falciparum [3], 460 nM. Further, the inhibition entry in series [1] is “Active”.
